Source: ChEMBL document CHEMBL5058577, “EUbOPEN Chemogenomics Library 2 (Multiplex)” (2022)

Tested on: HEK-293T
Experiment: Multiplex assay against HEK293T
Type: toxicity, cell-based
Conditions: human
Summary of the method: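 Imaging took place on a CQ1 microscope at 37°C and 5% CO2 once compound had been added to live cells stained at seeding with Hoechst33342, BioTracker Green Microtubule Cytoskeleton Dye, MitoTracker Red and Annexin V Alexa Fluor 680. CellPathfinder machine-learning gating classed cells as Hoechst high-intensity objects or normal cells, classed normal cells as having healthy, pyknosed or fragmented nuclei, and classed pyknosed cells as mitotic or apoptotic. Tubulin, mitochondrial-mass and membrane-permeability phenotypes are per cents of the healthy-nucleus cells.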

[1] = 12 h, 1 µM, compound concentration 1 uM, replicate 1
[2] = 12 h, 1 µM, compound concentration 1 uM, replicate 2
[3] = 12 h, 10 µM, compound concentration 10 uM, replicate 1
[4] = 12 h, 10 µM, compound concentration 10 uM, replicate 2
[5] = 24 h, 1 µM, compound concentration 1 uM, replicate 1
[6] = 24 h, 1 µM, compound concentration 1 uM, replicate 2
[7] = 24 h, 10 µM, compound concentration 10 uM, replicate 1
[8] = 24 h, 10 µM, compound concentration 10 uM, replicate 2
[9] = 48 h, 1 µM, compound concentration 1 uM, replicate 1
[10] = 48 h, 1 µM, compound concentration 1 uM, replicate 2
[11] = 48 h, 10 µM, compound concentration 10 uM, replicate 1
[12] = 48 h, 10 µM, compound concentration 10 uM, replicate 2

Compound: Cc1ccc(/C(=C\CN2CCCC2)c2ccccn2)cc1 [TRIPROLIDINE]
- Population Apoptotic (%) [1]: 34%
- Population Fragmented Nuclei (%) [1]: 6%
- Population Healthy Nuclei (%) [1]: 83%
- Population Hoechst High Intensity Objects (%) [1]: 7%
- Population Membrane Permeable-Phenotype (%) [1]: 0%
- Population Mitochondria Different-Phenotype (%) [1]: 45%
- Population Mitotic Cells (%) [1]: 65%
- Population Normal (%) [1]: 92%
- Population Pyknosed Nuclei (%) [1]: 9%
- Population Tubulin-Different-Phenotype (%) [1]: 24%
- Total Cell Count [1]: 424
- Population Apoptotic (%) [2]: 50%
- Population Fragmented Nuclei (%) [2]: 3%
- Population Healthy Nuclei (%) [2]: 84%
- Population Hoechst High Intensity Objects (%) [2]: 5%
- Population Mitochondria Different-Phenotype (%) [2]: 55%
- Population Mitotic Cells (%) [2]: 50%
- Population Normal (%) [2]: 94%
- Population Pyknosed Nuclei (%) [2]: 11%
- Population Tubulin-Different-Phenotype (%) [2]: 17%
- Total Cell Count [2]: 446
- Population Apoptotic (%) [3]: 44%
- Population Fragmented Nuclei (%) [3]: 10%
- Population Healthy Nuclei (%) [3]: 72%
- Population Hoechst High Intensity Objects (%) [3]: 15%
- Population Membrane Permeable-Phenotype (%) [3]: 0%
- Population Mitochondria Different-Phenotype (%) [3]: 67%
- Population Mitotic Cells (%) [3]: 56%
- Population Normal (%) [3]: 84%
- Population Pyknosed Nuclei (%) [3]: 16%
- Population Tubulin-Different-Phenotype (%) [3]: 53%
- Total Cell Count [3]: 368
- Population Fragmented Nuclei (%) [4]: 6%
- Population Healthy Nuclei (%) [4]: 77%
- Population Hoechst High Intensity Objects (%) [4]: 8%
- Population Mitochondria Different-Phenotype (%) [4]: 74%
- Population Normal (%) [4]: 91%
- Population Pyknosed Nuclei (%) [4]: 15%
- Population Tubulin-Different-Phenotype (%) [4]: 45%
- Total Cell Count [4]: 344
- Population Apoptotic (%) [5]: 30%
- Population Fragmented Nuclei (%) [5]: 10%
- Population Healthy Nuclei (%) [5]: 78%
- Population Hoechst High Intensity Objects (%) [5]: 3%
- Population Membrane Permeable-Phenotype (%) [5]: 0%
- Population Mitochondria Different-Phenotype (%) [5]: 27%
- Population Mitotic Cells (%) [5]: 70%
- Population Normal (%) [5]: 96%
- Population Pyknosed Nuclei (%) [5]: 10%
- Population Tubulin-Different-Phenotype (%) [5]: 18%
- Total Cell Count [5]: 574
- Population Fragmented Nuclei (%) [6]: 9%
- Population Healthy Nuclei (%) [6]: 82%
- Population Hoechst High Intensity Objects (%) [6]: 7%
- Population Mitochondria Different-Phenotype (%) [6]: 34%
- Population Mitotic Cells (%) [6]: 69%
- Population Normal (%) [6]: 92%
- Population Pyknosed Nuclei (%) [6]: 7%
- Population Tubulin-Different-Phenotype (%) [6]: 9%
- Total Cell Count [6]: 541
- Population Apoptotic (%) [7]: 36%
- Population Fragmented Nuclei (%) [7]: 8%
- Population Healthy Nuclei (%) [7]: 78%
- Population Hoechst High Intensity Objects (%) [7]: 9%
- Population Membrane Permeable-Phenotype (%) [7]: 0%
- Population Mitochondria Different-Phenotype (%) [7]: 55%
- Population Mitotic Cells (%) [7]: 63%
- Population Normal (%) [7]: 90%
- Population Pyknosed Nuclei (%) [7]: 13%
- Population Tubulin-Different-Phenotype (%) [7]: 43%
- Total Cell Count [7]: 490
- Population Apoptotic (%) [8]: 27%
- Population Fragmented Nuclei (%) [8]: 9%
- Population Healthy Nuclei (%) [8]: 80%
- Population Hoechst High Intensity Objects (%) [8]: 4%
- Population Mitochondria Different-Phenotype (%) [8]: 54%
- Population Mitotic Cells (%) [8]: 72%
- Population Normal (%) [8]: 95%
- Population Pyknosed Nuclei (%) [8]: 10%
- Population Tubulin-Different-Phenotype (%) [8]: 26%
- Total Cell Count [8]: 464
- Population Apoptotic (%) [9]: 16%
- Population Fragmented Nuclei (%) [9]: 14%
- Population Healthy Nuclei (%) [9]: 79%
- Population Hoechst High Intensity Objects (%) [9]: 1%
- Population Membrane Permeable-Phenotype (%) [9]: 2%
- Population Mitochondria Different-Phenotype (%) [9]: 17%
- Population Mitotic Cells (%) [9]: 83%
- Population Normal (%) [9]: 98%
- Population Pyknosed Nuclei (%) [9]: 6%
- Population Tubulin-Different-Phenotype (%) [9]: 11%
- Total Cell Count [9]: 950
- Population Apoptotic (%) [10]: 37%
- Population Fragmented Nuclei (%) [10]: 10%
- Population Healthy Nuclei (%) [10]: 84%
- Population Hoechst High Intensity Objects (%) [10]: 3%
- Population Membrane Permeable-Phenotype (%) [10]: 1%
- Population Mitochondria Different-Phenotype (%) [10]: 13%
- Population Mitotic Cells (%) [10]: 62%
- Population Normal (%) [10]: 96%
- Population Pyknosed Nuclei (%) [10]: 4%
- Population Tubulin-Different-Phenotype (%) [10]: 6%
- Total Cell Count [10]: 837
- Population Apoptotic (%) [11]: 43%
- Population Fragmented Nuclei (%) [11]: 16%
- Population Healthy Nuclei (%) [11]: 74%
- Population Hoechst High Intensity Objects (%) [11]: 6%
- Population Membrane Permeable-Phenotype (%) [11]: 0%
- Population Mitochondria Different-Phenotype (%) [11]: 46%
- Population Mitotic Cells (%) [11]: 56%
- Population Normal (%) [11]: 93%
- Population Pyknosed Nuclei (%) [11]: 9%
- Population Tubulin-Different-Phenotype (%) [11]: 29%
- Total Cell Count [11]: 674
- Population Apoptotic (%) [12]: 33%
- Population Fragmented Nuclei (%) [12]: 13%
- Population Healthy Nuclei (%) [12]: 78%
- Population Hoechst High Intensity Objects (%) [12]: 4%
- Population Membrane Permeable-Phenotype (%) [12]: 1%
- Population Mitochondria Different-Phenotype (%) [12]: 43%
- Population Mitotic Cells (%) [12]: 66%
- Population Normal (%) [12]: 95%
- Population Pyknosed Nuclei (%) [12]: 7%
- Population Tubulin-Different-Phenotype (%) [12]: 25%
- Total Cell Count [12]: 644

Compound: CCCC(CCC)C(=O)O [VALPROIC ACID]
- Population Apoptotic (%) [1]: 39%
- Population Fragmented Nuclei (%) [1]: 6%
- Population Healthy Nuclei (%) [1]: 81%
- Population Hoechst High Intensity Objects (%) [1]: 6%
- Population Membrane Permeable-Phenotype (%) [1]: 0%
- Population Mitochondria Different-Phenotype (%) [1]: 29%
- Population Mitotic Cells (%) [1]: 60%
- Population Normal (%) [1]: 93%
- Population Pyknosed Nuclei (%) [1]: 12%
- Population Tubulin-Different-Phenotype (%) [1]: 20%
- Total Cell Count [1]: 513
- Population Apoptotic (%) [2]: 28%
- Population Fragmented Nuclei (%) [2]: 5%
- Population Healthy Nuclei (%) [2]: 79%
- Population Hoechst High Intensity Objects (%) [2]: 5%
- Population Mitochondria Different-Phenotype (%) [2]: 46%
- Population Mitotic Cells (%) [2]: 71%
- Population Normal (%) [2]: 94%
- Population Pyknosed Nuclei (%) [2]: 15%
- Population Tubulin-Different-Phenotype (%) [2]: 16%
- Total Cell Count [2]: 367
- Population Apoptotic (%) [3]: 34%
- Population Fragmented Nuclei (%) [3]: 6%
- Population Healthy Nuclei (%) [3]: 82%
- Population Hoechst High Intensity Objects (%) [3]: 6%
- Population Membrane Permeable-Phenotype (%) [3]: 0%
- Population Mitochondria Different-Phenotype (%) [3]: 40%
- Population Mitotic Cells (%) [3]: 66%
- Population Normal (%) [3]: 93%
- Population Pyknosed Nuclei (%) [3]: 11%
- Population Tubulin-Different-Phenotype (%) [3]: 26%
- Total Cell Count [3]: 455
- Population Apoptotic (%) [4]: 44%
- Population Fragmented Nuclei (%) [4]: 7%
- Population Healthy Nuclei (%) [4]: 81%
- Population Mitochondria Different-Phenotype (%) [4]: 49%
- Population Mitotic Cells (%) [4]: 55%
- Population Tubulin-Different-Phenotype (%) [4]: 20%
- Total Cell Count [4]: 446
- Population Apoptotic (%) [5]: 28%
- Population Fragmented Nuclei (%) [5]: 8%
- Population Healthy Nuclei (%) [5]: 78%
- Population Hoechst High Intensity Objects (%) [5]: 4%
- Population Membrane Permeable-Phenotype (%) [5]: 1%
- Population Mitochondria Different-Phenotype (%) [5]: 22%
- Population Mitotic Cells (%) [5]: 71%
- Population Normal (%) [5]: 95%
- Population Pyknosed Nuclei (%) [5]: 12%
- Population Tubulin-Different-Phenotype (%) [5]: 16%
- Total Cell Count [5]: 663
- Population Apoptotic (%) [6]: 45%
- Population Fragmented Nuclei (%) [6]: 6%
- Population Healthy Nuclei (%) [6]: 83%
- Population Membrane Permeable-Phenotype (%) [6]: 0%
- Population Mitochondria Different-Phenotype (%) [6]: 26%
- Population Mitotic Cells (%) [6]: 54%
- Population Pyknosed Nuclei (%) [6]: 9%
- Population Tubulin-Different-Phenotype (%) [6]: 10%
- Total Cell Count [6]: 469
- Population Apoptotic (%) [7]: 28%
- Population Fragmented Nuclei (%) [7]: 9%
- Population Healthy Nuclei (%) [7]: 81%
- Population Hoechst High Intensity Objects (%) [7]: 4%
- Population Membrane Permeable-Phenotype (%) [7]: 0%
- Population Mitochondria Different-Phenotype (%) [7]: 16%
- Population Mitotic Cells (%) [7]: 71%
- Population Normal (%) [7]: 95%
- Population Pyknosed Nuclei (%) [7]: 9%
- Population Tubulin-Different-Phenotype (%) [7]: 15%
- Total Cell Count [7]: 649
- Population Apoptotic (%) [8]: 23%
- Population Fragmented Nuclei (%) [8]: 8%
- Population Healthy Nuclei (%) [8]: 86%
- Population Hoechst High Intensity Objects (%) [8]: 3%
- Population Mitochondria Different-Phenotype (%) [8]: 30%
- Population Mitotic Cells (%) [8]: 76%
- Population Normal (%) [8]: 96%
- Population Pyknosed Nuclei (%) [8]: 5%
- Population Tubulin-Different-Phenotype (%) [8]: 11%
- Total Cell Count [8]: 593
- Population Apoptotic (%) [9]: 19%
- Population Fragmented Nuclei (%) [9]: 14%
- Population Healthy Nuclei (%) [9]: 78%
- Population Hoechst High Intensity Objects (%) [9]: 2%
- Population Membrane Permeable-Phenotype (%) [9]: 3%
- Population Mitochondria Different-Phenotype (%) [9]: 11%
- Population Mitotic Cells (%) [9]: 80%
- Population Normal (%) [9]: 97%
- Population Pyknosed Nuclei (%) [9]: 6%
- Population Tubulin-Different-Phenotype (%) [9]: 9%
- Total Cell Count [9]: 1112
- Population Apoptotic (%) [10]: 36%
- Population Fragmented Nuclei (%) [10]: 10%
- Population Healthy Nuclei (%) [10]: 81%
- Population Hoechst High Intensity Objects (%) [10]: 3%
- Population Membrane Permeable-Phenotype (%) [10]: 1%
- Population Mitochondria Different-Phenotype (%) [10]: 17%
- Population Mitotic Cells (%) [10]: 63%
- Population Normal (%) [10]: 96%
- Population Pyknosed Nuclei (%) [10]: 8%
- Population Tubulin-Different-Phenotype (%) [10]: 10%
- Total Cell Count [10]: 700
- Population Apoptotic (%) [11]: 21%
- Population Fragmented Nuclei (%) [11]: 15%
- Population Healthy Nuclei (%) [11]: 79%
- Population Hoechst High Intensity Objects (%) [11]: 3%
- Population Membrane Permeable-Phenotype (%) [11]: 1%
- Population Mitochondria Different-Phenotype (%) [11]: 11%
- Population Mitotic Cells (%) [11]: 78%
- Population Normal (%) [11]: 96%
- Population Pyknosed Nuclei (%) [11]: 5%
- Population Tubulin-Different-Phenotype (%) [11]: 9%
- Total Cell Count [11]: 1088
- Population Apoptotic (%) [12]: 27%
- Population Fragmented Nuclei (%) [12]: 13%
- Population Healthy Nuclei (%) [12]: 82%
- Population Hoechst High Intensity Objects (%) [12]: 1%
- Population Membrane Permeable-Phenotype (%) [12]: 2%
- Population Mitochondria Different-Phenotype (%) [12]: 12%
- Population Mitotic Cells (%) [12]: 72%
- Population Normal (%) [12]: 98%
- Population Pyknosed Nuclei (%) [12]: 4%
- Population Tubulin-Different-Phenotype (%) [12]: 6%
- Total Cell Count [12]: 947
